Assay results reported in ChEMBL document CHEMBL1145100, “Structure-activity relationship of imidazo[1,2-a]pyridines as ligands for detecting beta-amyloid plaques in the brain” (J Med Chem, 2003).

Biological target: Amyloid-beta precursor protein (Homo sapiens, UniProt P05067)
Test: Inhibition constant against [125I]-7 (TZDM) binding to Amyloid beta 1-40 aggregates
How it was run: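 Abeta40 peptide aggregated at 0.5 mg/mL in pH 7.4 buffer (10 mM sodium phosphate, 1 mM EDTA), 37 °C for 36-42 h with shaking. Competition in 1 mL of 40% EtOH: fibrils 10-50 nM final, radiotracer 0.05 nM, inhibitors 10^-5 to 10^-10 M. Nonspecific binding with 2 µM thioflavin-T. Incubated 3 h at room temperature, then GF/B filtration with 10% ethanol washes and gamma counting. Ki from nonlinear regression.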

Sequence of Amyloid-beta precursor protein (P05067 whole entry): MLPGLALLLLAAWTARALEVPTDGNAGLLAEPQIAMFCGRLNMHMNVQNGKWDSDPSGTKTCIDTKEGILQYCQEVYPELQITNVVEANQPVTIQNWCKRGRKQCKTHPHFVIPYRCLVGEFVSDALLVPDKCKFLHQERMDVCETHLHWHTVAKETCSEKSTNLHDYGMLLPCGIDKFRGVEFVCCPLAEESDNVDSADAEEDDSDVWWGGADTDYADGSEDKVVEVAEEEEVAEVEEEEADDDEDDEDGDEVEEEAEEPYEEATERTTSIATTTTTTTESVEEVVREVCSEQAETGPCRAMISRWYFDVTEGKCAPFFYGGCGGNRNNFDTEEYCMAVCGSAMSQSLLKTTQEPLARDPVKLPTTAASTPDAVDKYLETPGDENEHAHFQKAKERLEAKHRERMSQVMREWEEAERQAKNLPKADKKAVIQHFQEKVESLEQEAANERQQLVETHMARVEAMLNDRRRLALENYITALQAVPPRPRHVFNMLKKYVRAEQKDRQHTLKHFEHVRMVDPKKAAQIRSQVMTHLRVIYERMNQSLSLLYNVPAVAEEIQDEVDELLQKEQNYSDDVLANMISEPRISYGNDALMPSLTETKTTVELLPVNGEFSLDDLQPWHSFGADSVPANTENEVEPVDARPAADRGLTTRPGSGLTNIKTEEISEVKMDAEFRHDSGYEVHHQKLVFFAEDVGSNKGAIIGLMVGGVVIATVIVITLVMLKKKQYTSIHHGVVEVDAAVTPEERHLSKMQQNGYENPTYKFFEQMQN

| Ki | SMILES |
| --- | --- |
| > 2 µM | CN(C)c1ccc(-c2nc3ccc(I)cn3c2I)cc1 |
| > 2 µM | CNc1ccc(-c2cn3cc(C)ccc3n2)cc1 |
